Assay [1] relates to Human immunodeficiency virus 1. The assay is described as follows: Antiviral activity against HIV1 isolate 7 infected in human MT4 cells obtained from protease inhibitor-resistant patient harboring protease L10I, M46M/L, G48V, I54V, L63P, A71V, I72M, V77I, V82A, L90M, I93L mutation derived from viral passages with Lopinavir assessed as reduction in viral cytopathogenicity treated 1 hr post infection measured 5 days post infection by MTT assay relative to wild …. It is filed as functional.

Assay [2] deals with Human immunodeficiency virus 1. Nature of the assay: Antiviral activity against HIV1 isolate 8 infected in human MT4 cells obtained from protease inhibitor-resistant patient harboring protease L10I, I13V, L33F, E34Q, R41K, M46I, I54V, K55R, R57K, Q58E, I62V, L63P, A71V, I72I/T, G73S, V82A, I84V, L90M mutation derived from viral passages with Lopinavir assessed as reduction in viral cytopathogenicity treated 1 hr post infection measured 5 days post …. It is filed as functional.

The test system of assay [3] is Human immunodeficiency virus 1. The assay is described as follows: Antiviral activity against HIV1 isolate 10 infected in human MT4 cells obtained from protease inhibitor-resistant patient harboring protease L10I, I13V, K20R, L33F, E35D, M36I, N37D, I54L, Q58E, I62V, L63P, A71V, V82A, I84V, L90M mutation derived from viral passages with Lopinavir assessed as reduction in viral cytopathogenicity treated 1 hr post infection measured 5 days post infection by MTT …. The format is functional.

The subject of assay [4] is Human immunodeficiency virus 1. The assay is described as follows: Antiviral activity against HIV1 isolate 11 infected in human MT4 cells obtained from protease inhibitor-resistant patient harboring protease L10I, I15V, K20R, E21Q, E35D, M36I, N37D, R41K, M46L, I54V, I62V, L63P, A71V, T74D, P79A, V82T, I84V, I85V, L90M, I93L mutation derived from viral passages with Lopinavir assessed as reduction in viral cytopathogenicity treated 1 hr post infection measured …. It is filed as functional.

For assay [5], the system named is Human immunodeficiency virus 1. The assay is described as follows: Antiviral activity against HIV1 isolate 12 infected in human MT4 cells obtained from protease inhibitor-resistant patient harboring protease L10I, I13V, K20I, E35D, M36I, M46I, I50V, I54V, R57K, I62V, L63P, A71V, V82A, L89V, L90M, Q92K mutation derived from viral passages with Lopinavir assessed as reduction in viral cytopathogenicity treated 1 hr post infection measured 5 days post infection by …. The format is functional.

The test system of assay [6] is Human immunodeficiency virus 1. The assay is described as follows: Antiviral activity against HIV1 pNL4-3 infected in human MT4 cells derived from 8 viral passages with 50 nM A-790742 harboring protease V82V/L, I84V mutation assessed as reduction in viral cytopathogenicity treated 1 hr post infection measured 5 days post infection by MTT assay relative to wild type HIV1 pNL4-3. The format is functional. The essentials:
(§1)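 Selection: MT-4 cells infected with parental pNL4-3 or RF (MOI 0.003, 2 h), then passaged under rising selecting drug whenever supernatant p24 (ELISA) exceeded 10 ng/ml. Passage viruses titred by TCID50 (Spearman-Karber). Assay: 10^6 MT-4 cells infected at MOI 0.003 for 1 h, washed, and seeded at 10^4 cells/well with eight serial dilutions, triplicate, 0.5% DMSO final. Day-5 MTT read-out; EC50 fold-change versus parental wild type.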

Assay [7] concerns Human immunodeficiency virus 1. The assay is described as follows: Antiviral activity against HIV1 pNL4-3 infected in human MT4 cells derived from 13 viral passages with 400 nM A-790742 harboring protease V82L, I84V mutation assessed as reduction in viral cytopathogenicity treated 1 hr post infection measured 5 days post infection by MTT assay relative to wild type HIV1 pNL4-3. It is filed as functional. In outline: as §1

Assay [8] relates to Human immunodeficiency virus 1. Nature of the assay: Antiviral activity against HIV1 pNL4-3 infected in human MT4 cells derived from 18 viral passages with 900 nM A-790742 harboring protease L33F, K45I, A71A/V, V77V/I, V82L, I84V mutation assessed as reduction in viral cytopathogenicity treated 1 hr post infection measured 5 days post infection by MTT assay relative to wild type HIV1 pNL4-3. The format is functional. The essentials:
as §1

Assay [9] has as its system Human immunodeficiency virus 1. The assay is described as follows: Antiviral activity against HIV1 RF infected in human MT4 cells derived from 8 viral passages with 52 nM A-790742 harboring protease V75I mutation assessed as reduction in viral cytopathogenicity treated 1 hr post infection measured 5 days post infection by MTT assay relative to wild type HIV1 RF. It is filed as functional. The essentials: as §1

Assay [10] concerns Human immunodeficiency virus 1. The assay is described as follows: Antiviral activity against HIV1 RF infected in human MT4 cells derived from 10 viral passages with 160 nM A-790742 harboring protease A71V, V82G mutation assessed as reduction in viral cytopathogenicity treated 1 hr post infection measured 5 days post infection by MTT assay relative to wild type HIV1 RF. The format is functional. The essentials: as §1

Assay [11] concerns Human immunodeficiency virus 1. Nature of the assay: Antiviral activity against HIV1 RF infected in human MT4 cells derived from 13 viral passages with 340 nM A-790742 harboring protease M46I, L63P, A71V, V82G mutation assessed as reduction in viral cytopathogenicity treated 1 hr post infection measured 5 days post infection by MTT assay relative to wild type HIV1 RF. The format is functional. In outline:
as §1

The test system of assay [12] is Human immunodeficiency virus 1. Nature of the assay: Antiviral activity against HIV1 P9 infected in human MT4 cells derived from viral passages with A-790742 harboring protease V82V/L and I84V mutation assessed as reduction in viral cytopathogenicity treated 1 hr post infection measured 5 days post infection by MTT assay relative to wild type HIV1 pNL4-3. It is filed as functional. In outline: (§2)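 For the assay, 10⁶ MT-4 cells were infected at MOI 0.003, washed after 1 h, and plated at 10⁴ cells/well with eight serial compound dilutions in triplicate (0.5% DMSO final). MTT cytopathic read-out at day 5; EC50 from dose-response fitting.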

Assay [13] concerns Human immunodeficiency virus 1. Nature of the assay: Antiviral activity against HIV1 clone1 infected in HEK293 cells harboring A-790742-selected protease I84V mutation assessed as reduction in viral replication by luciferase reporter gene assay relative to wild type HIV1 pNL4-3. It is filed as functional. The essentials: (§3)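 Single-cycle assay: HEK-293 cells were cotransfected with luciferase-reporter HIV-1 protease clones plus a VSV-G expression vector. After 4 h, cells were replated at 2 × 10⁴/well over serial inhibitor dilutions in triplicate. Pseudovirus collected at 48 h infected fresh HEK-293 (10⁴/well). Luciferase read 48 h later gave % inhibition versus untreated and EC50. Fold change against WT pNL4-3-Luc (clones 1-4) or RF-Luc (clone 5) is the mean of three experiments.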

In assay [14] the test system is Human immunodeficiency virus 1. The assay is described as follows: Antiviral activity against HIV1 clone4 infected in HEK293 cells harboring A-790742-selected protease L33F, A71V, G73S, V77I, V82L, and I84V mutation assessed as reduction in viral replication by luciferase reporter gene assay relative to wild type HIV1 pNL4-3. The format is functional. In outline: as §3

Assay [15] has as its system Human immunodeficiency virus 1. The assay is described as follows: Antiviral activity against HIV1 clone5 infected in HEK293 cells harboring A-790742-selected protease L63P, A71V, and V82G mutation assessed as reduction in viral replication by luciferase reporter gene assay relative to wild type HIV1 RF. It is filed as functional. In outline: as §3
The subject of assay [16] is Human immunodeficiency virus 1. The assay is described as follows: Antiviral activity against HIV1 isolate 6 infected in human MT4 cells obtained from protease inhibitor-resistant patient harboring protease L10I, L24I, M46I, I54V, K55R, Q58E, L63P, I64V, A71V, V82A, T91A mutation derived from viral passages with Lopinavir assessed as reduction in viral cytopathogenicity treated 1 hr post infection measured 5 days post infection by MTT assay relative to wild type …. It is filed as functional.

Assay [17] has as its system Human immunodeficiency virus 1. Nature of the assay: Antiviral activity against HIV1 B26 infected in human MT4 cells harboring protease L33F, K45I, M46I, I50V, I54V, A71V, and V82F mutation derived from viral passages with Lopinavir assessed as reduction in viral cytopathogenicity treated 1 hr post infection measured 5 days post infection by MTT assay. It is filed as functional, organism-based. The note with it: Human immunodeficiency virus 1, B26, MT4. The essentials:
as §2

For assay [18], the system named is Human immunodeficiency virus 1. Nature of the assay: Antiviral activity against HIV1 P25 infected in human MT4 cells harboring protease L10F, G16E, V32I, M46I, I47A, H69Y, I84V, and T91S mutation derived from viral passages with Lopinavir assessed as reduction in viral cytopathogenicity treated 1 hr post infection measured 5 days post infection by MTT assay. The format is functional, organism-based. The note with it: Human immunodeficiency virus 1, P25, MT4. The essentials:
as §2

Assay [19] relates to Human immunodeficiency virus 1. Nature of the assay: Antiviral activity against HIV1 isolate 2 infected in human MT4 cells obtained from protease inhibitor-resistant patient harboring protease L10I, I15V, G16E, K20R, E35D, M36I, R41K, I54A, R57K, Q61D, A71V, I72R, V82A, L89I, L90M, Q92K mutation derived from viral passages with Lopinavir assessed as reduction in viral cytopathogenicity treated 1 hr post infection measured 5 days post infection by …. The format is functional.

Assay [20] relates to Human immunodeficiency virus 1. The assay is described as follows: Antiviral activity against HIV1 isolate 4 infected in human MT4 cells obtained from protease inhibitor-resistant patient harboring protease N37T, M46I, Q58E, I64V, T74K, V77I, V82F, L90M mutation derived from viral passages with Lopinavir assessed as reduction in viral cytopathogenicity treated 1 hr post infection measured 5 days post infection by MTT assay relative to wild type HIV1 pNL4-3. It is filed as functional.

For assay [21], the system named is Human immunodeficiency virus 1. Nature of the assay: Antiviral activity against HIV1 isolate 5 infected in human MT4 cells obtained from protease inhibitor-resistant patient harboring protease L10F, I15V, M46I, L63P, A71V, I72L, V82T, I84V, I85V, L90M mutation derived from viral passages with Lopinavir assessed as reduction in viral cytopathogenicity treated 1 hr post infection measured 5 days post infection by MTT assay relative to wild type HIV1 …. It is filed as functional.

As to `COC(=O)N[C@H](C(=O)N[C@H](Cc1ccc(-c2ccccn2)cc1)C[C@H](O)[C@H](Cc1ccccc1)NC(=O)[C@@H](N1CCN(Cc2cccc(C(C)(C)O)n2)C1=O)C(C)(C)C)C(C)(C)C`, the “Ratio EC50” value in assay [1] stood at 2; in [2] it was 4; in assay [3] it was 10; in [4], 11; in assay [5], 1; in [6], 16.7. Moreover, the “Ratio EC50” value in assay [7] is 133.3; in assay [8], 300; in [9] it was 10.4; in assay [10] it was 32; in assay [11] it was 68; in assay [12], 13. Further, the “Ratio EC50” value in assay [13] came out at 2; in assay [14], 158; in assay [15], 72; in [16], 1; in [19], 12; in assay [20], 1. In addition, the “Ratio EC50” value in assay [21] was 2. Besides, the EC50 stood at 22 nM in assay [17] and 45 nM in assay [18].

For the origin of these results see ChEMBL document CHEMBL1255290, “Characterization of a novel human immunodeficiency virus type 1 protease inhibitor, A-790742” (Antimicrob Agents Chemother, 2008).
